The source of these data is paper PMC11437091 (Scientific Reports, 2024).

For assay [1], the system named is EDB-FN in MDA-MB-231 cells. In words: confocal immunofluorescence colocalization with EDB-FN. In kind it is cell-based. Conditions: confocal microscopy, 1 µM, 37 °C, 2 h. The gist of the method:
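MDA-MB-231 cells were seeded at 1 × 10^5 cells/ml in confocal dishes. They were incubated with 1 µM Cy5-labelled test compound for 2 h at 37 °C, washed six times with PBST, and fixed in 4% paraformaldehyde. Permeabilization used 0.25% Triton X-100 and blocking used 5% BSA for 30 min. Anti-EDB-FN mAb (1:1000) was applied overnight at 4 °C. Alexa Fluor 488 anti-rabbit (4 µg/mL) was applied 1 h at RT. Nuclei were stained with DAPI and imaged by confocal microscopy.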

For another assay, the system named is MCF7 cells. In words: flow cytometry binding of EDBp-Cy5 to cells. In kind it is cell-based. Conditions: 1 µM, 37 °C, 60 min. The essentials:
(§1)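 Cells were grown in DMEM with 10% FBS at 37 °C and 5% CO2, then seeded at 1 × 10^6 cells/ml in 6-well plates. They were stained with 1 µM Cy5-labelled test compound, or a Cy5-labelled cyclic control peptide, for 60 min at 37 °C. Cells were washed three times with PBS and analysed by flow cytometry for Cy5 signal.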
(In flow cytometry, cells or beads pass a laser one at a time.)

The test system of a further assay is MDA-MB-231 cells. In words: flow cytometry binding of EDBp-Cy5 to cells. In kind it is cell-based. The following applies: 1 µM, 37 °C, 60 min. The essentials: as §1
In assay [2] the test system is subcutaneous MDA-MB-231-luc tumor. In words: NIRF imaging, subcutaneous tumor model mice. In kind it is in vivo. The essentials: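 Female BALB/c-nude mice, 6 weeks old, received 1 × 10^6 MDA-MB-231-luc cells s.c. in PBS with 30% matrigel. The Cy5-labelled test compound (1 µmol) was injected i.v. via tail vein. IVIS whole-body imaging at 48 h used excitation 640 nm and emission 680 nm. Luminescence was read from 10 min after i.p. luciferin 150 mg/kg. Organs and tumour were imaged ex vivo after euthanasia, with semiquantitative fluorescence intensity, n = 3.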

Another assay has as its system EMT6 cells. The assay is described as follows: flow cytometry binding of EDBp-Cy5 to cells. In kind it is cell-based. Conditions: 1 µM, 37 °C, 60 min. The essentials: as §1

For AVRTSAD-PEG4-K-Cy5 [EDBp-Cy5], the “colocalization with EDB-FN” value in assay [1] is “colocalized with EDB-FN”. Moreover, the cell binding ability result with MCF7 cells is “moderate”; in the assay with MDA-MB-231 cells, “high”; in the assay on EMT6 cells, “moderate”. Besides, the “enrichment in subcutaneous tumor (NIRF imaging)” value in assay [2] (48 h after i.v. injection of 1 µmol, whole-body imaging) is given as “significantly enriched”. The “ex vivo distribution in main organs and tumor (NIRF)” value in assay [2] (48 h after injection, organs collected, n = 3) was “observed mainly in the kidney and subcutaneous tumor”.
